CAL PDZ FP-1: human CAL PDZ-peptide interaction inhibition; Q9HD26; actives 0.02% (n = 330,000); purified CAL PDZ, TMR-peptide fluorescence polarization, 1 h; AID 504414; inhibition, % at 20 µM;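 active means highest replicate inhibition of at least 40%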;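 further: plate controls were DMSO neutral control wells for no effect and unlabeled competitor peptide control wells for full effect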
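Assay system – tagged CAL PDZ protein CerCALP, purified · Timing – 1 h at RT · Compound – single point, 20 µM · Measured by – fluorescence polarization from S- and P-plane intensities, G-factor corrected · Evaluation – inhibition from polarization loss · Probe or stimulus – TMR reporter peptide T*-PRC34 · Buffer or medium – pH 7.4 phosphate-saline buffer, reducing agent, detergent, IgG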
Arrestin-AP2 inh: human beta-arrestin and AP2 interaction inhibition. inhibition, % at 10 µM. FITC-arrestin peptide / GST-AP2 beads, flow cytometry; AP2 beta2 appendage carries R879A mutation. actives 0.31% (n = 340,000);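 active means inhibition above a set limit, near 3 SD of compounds lacking own fluorescence, cut at about 54% in these data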;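 further: plate controls were DMSO wells for no effect and 5 µM unlabelled arrestin peptide for full effect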
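Material – AP2 appendage R879A on GSH beads · Buffer or medium – PBS with 0.05% Tween 20 and 0.1% BSA · Probe or stimulus – fluorescein-tagged arrestin peptide at 50 nM final · Incubation – compound with beads 12 min RT, then probe 1 h RT · Detection – high-throughput flow cytometry of beads, ex 488, em 535 nm · Evaluation – percent response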
CAL PDZ FP-2: CAL PDZ (human) peptide binding inhibition | purified CAL PDZ, TMR-peptide fluorescence polarization, 1 h | actives 0.92% (n = 300,000) | Q9HD26 | inhibition, % at 24.9 µM | AID 602252;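 active means mean inhibition of at least 30% with at least half of replicates also reaching 30%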;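 further: 0% = DMSO neutral control and 100% = excess unlabeled competitor peptide PRC23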
DDE Tn7 FP inh: disrupts Tn7 cyclic peptide binding to fibrin D-Dimer-E complex; P02675; FP displacement of FITC-Tn7 peptide from fibrin DD(E); 0% = median of compound wells per plate; inhibition, % at 8.3 µM; actives 0.13% (n = 370,000);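 active means inhibition above the mean of compounds falling within the control limits plus 3 SD of them, cut at about 14% in these data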;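 further: 0% = plate median of compound wells and 100% = 10 µM Aha-Tn7 peptide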
Target sequence (P02675 whole entry, looked up): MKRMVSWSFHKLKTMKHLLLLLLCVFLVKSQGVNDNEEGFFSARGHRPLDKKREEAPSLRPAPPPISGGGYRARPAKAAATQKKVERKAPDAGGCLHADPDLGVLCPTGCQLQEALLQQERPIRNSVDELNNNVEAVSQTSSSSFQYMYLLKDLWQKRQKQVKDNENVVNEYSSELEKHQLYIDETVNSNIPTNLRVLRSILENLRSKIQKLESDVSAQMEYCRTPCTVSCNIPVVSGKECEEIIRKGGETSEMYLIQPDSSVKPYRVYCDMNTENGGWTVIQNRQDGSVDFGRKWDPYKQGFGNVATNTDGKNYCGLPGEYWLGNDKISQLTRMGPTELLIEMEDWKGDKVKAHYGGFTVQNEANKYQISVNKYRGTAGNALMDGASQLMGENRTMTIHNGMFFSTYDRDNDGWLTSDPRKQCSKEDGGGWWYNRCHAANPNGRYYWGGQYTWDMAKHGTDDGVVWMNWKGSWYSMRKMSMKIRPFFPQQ
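Assay system: human fibrin DD(E). Input: DD(E) 2 µM final. Medium: Tris buffer with calcium and detergent, pH 7.8. Compound dosing: single point at 8.3 µM. Timing: 10 min plus 3 h, room temperature. Technique: fluorescence polarization of the labelled Tn7 tracer. Read-out: percent inhibition. Replicates: singlicate testing.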
DDE Tn6 FP inh: inhibitors of Tn6 peptide binding to human fibrin DD(E) | Fibrin DD(E) TRITC-Tn6 fluorescence polarization displacement | AID 720509 | P02675 | actives 0.21% (n = 370,000) | inhibition, % at 8.3 µM;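 active means inhibition above a per-campaign cutoff: mean of compounds within control limits plus 3 SD, cut at about 15% in these data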;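 further: 0% = median of all compound wells on the plate and 100% = blocking peptide control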
* hit, by the source's call; nt = no result given; + = active, no number. Rows were chosen to be rich in hits. Some 1.4% of all compounds tested hit in one or more screens of this group.

SMILES | CAL PDZ FP-1 | Arrestin-AP2 inh | CAL PDZ FP-2 | DDE Tn7 FP inh | DDE Tn6 FP inh
CN1CCN(C(=O)CC2C(=O)NCCN2Cc2ccc(-c3ccccc3)cc2)CC1 (stereo not given) | -1 | 12 | 71* | -6 | 2
CCOC(=O)C(NCc1ccco1)(NC(=O)c1ccccc1)C(F)(F)F (stereo not given) | -1 | -1 | 43* | 1 | 3
S=C(N/N=C/c1ccc2ncccc2c1)Nc1ccccc1 | -3 | -3 | 33* | 5 | -1
Brc1ccc(-c2noc(C3CCCCC3)n2)cc1 | -1 | 0 | 107* | 0 | -8
CCCC1CCC2(CC1)CCC2OC(=S)Nc1ccccc1C(F)(F)F (stereo not given) | nt | nt | nt | -6 | 2
Cc1ccc(N2CCN(S(=O)(=O)c3ccc(-n4cnnn4)cc3)CC2)c(C)c1 | 0 | -5 | 79* | 2 | -2
COc1cccc(CC2(CO)CCN(Cc3ccc(NC(C)=O)cc3)CC2)c1 | -2 | -4 | -2 | 0 | 7
CCCCCCCCNC(=O)C1CSCCS(=O)(=O)N1Cc1ccc(F)cc1 (stereo not given) | nt | nt | nt | 5 | 4
COc1ccc(/C=N/N=C2/NC(=O)C(CC(=O)NC(N)=O)S2)cc1 (stereo not given) | 0 | 4 | 49* | -1 | 4
CCN(C[C@H]1[C@@H](c2ccc(C3=CCCC3)cc2)[C@H](CO)N1C(=O)c1cccnc1)S(=O)(=O)c1ccccc1[N+](=O)[O-] | nt | nt | nt | 2 | -3
CCOc1ccc(-n2c(SCC(=O)Nc3cccc4ccccc34)nnc2-c2ccco2)cc1 | nt | nt | nt | 0 | -2
COc1ccc(C(C)(C)C)cc1NC(=O)COC(=O)c1cnc(C)cn1 | -1 | 9 | 3 | 10 | 0
O=C(Nc1ccc(Cl)cn1)Nc1ccc(Cl)cn1 | -1 | 5 | 47* | 2 | -1
COC(=O)[C@]12C[C@H](CC(=O)N3CCN(C(=O)C4CC4)CC3)C(=O)N(Cc3ccc(Cl)cc3Cl)C1=C[C@H](COCc1ccccc1)O[C@@H]2C | nt | nt | nt | -4 | 0
O=C1C[C@@H](c2ccccc2)N=C2N(CC3CC3)C/C(=C/c3ccccc3)N12 | nt | nt | nt | -7 | -2
COc1ccc(/C=N/NC(=O)c2ccc(-c3ccccc3)cc2)cc1O | -3 | 5 | 2 | 11 | -5
COc1cc2cc(CN(C(=O)NC3CCCCC3)C3CCCC3)c(=O)[nH]c2cc1OC | 0 | 6 | -3 | 6 | -1
CCN(CC)C(=O)CC[C@@H]1CC[C@]2(CCCN(Cc3ccccc3)C2)O1 | nt | nt | nt | 9 | -8
Cc1cc(=O)[nH]c(SCC(=O)Nc2ccc(Cl)cc2)n1 | nt | nt | nt | 1 | 0
CCCC[C@H]1C2CC(OC(=O)NCCCC(=O)OCC)C(C2)[C@H]2CCCCN21 (stereo not given in full) | nt | nt | nt | 0 | -1
CC(C)CN1C(=O)C[C@@]2(C(=O)N(C)c3ccc(NS(=O)(=O)c4ccc(F)cc4)cc32)C1c1ccccc1 (stereo not given in full) | nt | nt | nt | 8 | 5
CCOC(=O)N1CCN(C(=O)c2ccc3c(=O)n(-c4ccc(OC)cc4OC)c(=S)[nH]c3c2)CC1 | -3 | 3 | 82* | -4 | 4
CCCCNC(=O)COc1ccccc1C(=O)c1cc(C#N)c(=O)n(CCOC)c1 | -2 | -6 | -3 | 3 | 1
Cc1nnc(SCC(=O)c2ccc(S(=O)(=O)N3CCOCC3)cc2)n1-c1ccccc1 | 1 | 6 | 73* | 1 | -4
Cc1ccsc1C(=O)NNC(=O)c1cccc(S(=O)(=O)N2CCCC2)c1 | 0 | -3 | 83* | 4 | -5
SMILES | CAL PDZ FP-1 | Arrestin-AP2 inh | CAL PDZ FP-2 | DDE Tn7 FP inh | DDE Tn6 FP inh
COc1ccc(-n2c(SCC(=O)Nc3ccc(S(=O)(=O)Nc4nccs4)cc3)nnc2-c2ccco2)cc1 | nt | nt | nt | -3 | 2
COC(=O)c1ccc2c(C3(c4c[nH]c5ccccc45)CCN(C(=O)OC(C)(C)C)CC3)c[nH]c2c1 | nt | nt | nt | 2 | -8
CC(=O)c1cccc(OCc2cc(C(=O)N3C[C@H]4CC[C@H]3C4)no2)c1 | -3 | 2 | -4 | -9 | -1
COC(=O)[C@]12C[C@H](CC(=O)NCc3ccccc3)C(=O)N(CCc3ccc(OC)c(OC)c3)C1=C[C@H](C(C)C)O[C@@H]2C1CC1 | nt | nt | nt | -4 | 12
COc1ccc(OCCSc2nnc(C(C)NC(=O)c3ccccc3F)n2C)cc1 (stereo not given) | -1 | -11 | 107* | -1 | 5
COc1ccc(C(C[N+](=O)[O-])c2c(-c3ccccc3)cc3ccccn23)cc1 (stereo not given) | -1 | 25 | 85* | 5 | -6
COc1ccc(-n2c(=O)c3ccccc3n(CC(=O)Nc3ccccc3OC)c2=O)cc1 | -2 | 1 | -3 | -4 | 2
COC(=O)C1=C(C)NC(C)=C(C(=O)OC)C1c1ccco1 | -2 | 6 | 91* | 0 | 2
Cc1cc(N2CCN(C(=O)OC(C)(C)C)C[C@H]2C)ccc1N1CCN(Cc2ccccc2)[C@@H](C)C1 | nt | nt | nt | 2 | 0
O=C(NCc1ccccc1)OC1CCC12CCC(c1ccccc1)CC2 (stereo not given) | nt | nt | nt | -8 | 1
CC(C)CNc1ccc2c(c1)OC[C@H](C)NS2(=O)=O | nt | nt | nt | -5 | -5
O=C(O)Cn1cc(/C=C2\SC(=O)N(c3ccccc3)C2=O)c2ccccc21 | 0 | 6 | 4 | 4 | 5
FC(F)(F)c1cccc(Cc2noc(CN3CCSCC3)n2)c1 | -2 | 42 | 0 | -9 | -4
COc1cccc2cc(-c3ccnc(N)n3)oc12 | 10 | 2 | 77* | 4 | 7
COc1ccc(/C=N/Nc2cc(C)nc3ccc(OC)cc23)c(OC)c1 | 45* | 34 | 18 | 0 | -13
C#CCNC(=O)C[C@H]1C[C@@]2(C(=O)OC)C(=C[C@H](COCc3ccccc3)O[C@@H]2C)N(Cc2ccco2)C1=O | nt | nt | nt | -1 | 2
COc1ccc(C(=O)N[C@H]2CC[C@@]34CCCN3C(=O)CCC[C@H]4[C@H]2C)cc1 | nt | nt | nt | -4 | -1
O=C(CCSc1ccc(Cl)cc1)N1CCN(S(=O)(=O)c2ccccc2)CC1 | -1 | -5 | -2 | -3 | -1
CCOC(=O)C1=C(C)C/C(=N\NC(=O)c2ccccc2O)CC1 | -1 | 0 | 86* | -6 | -1
COc1ccc(-c2[nH]ncc2CNC(C)CCn2cccn2)cc1F (stereo not given) | 0 | 16 | 51* | -2 | 2
O=C1CC(c2ccccc2)=C(c2ccccc2)C1 | 50* | -15 | -4 | -1 | 6
COc1ccc2c3c(cccc13)C(=O)CC2 | 3 | 38 | 11 | 21* | 36*
COc1ccc(C)cc1NC(=O)Nc1ccc(Br)cn1 | 0 | -10 | 46* | 4 | 1
COC(=O)[C@]12C[C@H](CC(=O)NCC34CC5CC(CC(C5)C3)C4)C(=O)N(CCc3ccc(OC)c(OC)c3)C1=C[C@H](C(C)C)O[C@@H]2C1CC1 | nt | nt | nt | 0 | -6
CN(C(=O)c1cccc(C(F)(F)F)c1)C1CCCc2ccccc21 (stereo not given) | -1 | 3 | 52* | -4 | -1
O=C(NCC(c1ccco1)N1CCN(c2ccccc2)CC1)C(=O)NC1CCCCC1 (stereo not given) | 0 | -6 | 36* | 1 | 6
O=C(C(c1ccccc1)c1ccccc1)N1CCN(Cc2ccccn2)CC1 | -1 | -2 | 31* | 4 | -9
